ChEMBL document CHEMBL3393025, “Discovery of dual leucine zipper kinase (DLK, MAP3K12) inhibitors with activity in neurodegeneration models” (J Med Chem, 2015)
The source made the active and inactive calls. No cut-off for these calls is given here.

Experiments:
[1] = biological target: Mitogen-activated protein kinase 10 (Homo sapiens, UniProt P53779); assay: Inhibition of JNK3 (unknown origin)
[2] = Oral bioavailability in mouse at 5 mg/kg; assay type: ADME, organism-based; settings: in vivo
Outline: (§1)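 Single-compound PK. Intravenous dose 1 mg/kg given as a 60% PEG solution. Oral dose 5 mg/kg given as an aqueous suspension in 1% methylcellulose. Plasma clearance, steady-state volume of distribution, half-life and oral bioavailability were determined from these doses.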

[3] = Volume of distribution at steady state in dog at 1 mg/kg, iv and 5 mg/kg, po; assay type: ADME, organism-based, Canis lupus familiaris; settings: in vivo, read-out: Vdss; outline: as §1
[4] = biological target: Proto-oncogene tyrosine-protein kinase Src (Homo sapiens) (UniProt P12931); assay: Inhibition of Src_N1 (unknown origin) at 0.1 uM
Outline: (§2)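 Kinase selectivity panel of 298 kinases, test compound at 0.1 μM, percent inhibition reported.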

[5] = tested on: MDR1; assay: Apparent permeability from apical to basolateral side in MDCK cells expressing human MDR1 at 5 uM after 60 to 180 mins by LC-MS/MS analysis; assay type: ADME, cell-based, Canis lupus familiaris; settings: dog
[6] = Half life in dog at 1 mg/kg, iv and 5 mg/kg, po; assay type: ADME, organism-based, Canis lupus familiaris; settings: in vivo; outline: as §1
[7] = biological target: Serine/threonine-protein kinase 16 (Homo sapiens) (UniProt O75716); assay: Inhibition of STK16 (unknown origin) at 0.1 uM; outline: as §2
[8] = Plasma clearance in cynomolgus monkey at 1 mg/kg, iv and 5 mg/kg, po; assay type: ADME, organism-based, Macaca fascicularis; outline: as §1
[9] = tested on: DRG neuron; assay: (§3) Neuroprotective activity in E14.5 rat embryo DRG neurons; assay type: functional
Outline: (§4)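 DRG neurons freshly dissected from E14.5 rat embryos, plated at 1200−2000 cells/well on an astrocyte monolayer in DMEM/F12 with N3 supplement, 0.18% glucose and 25 ng/mL NGF. 200 μM uridine and 100 μM 5-fluorodeoxyuridine added next day. Cultured 4 days before axon degeneration assay. IC50 reported.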

[10] = as §3; assay type: functional; settings: drg neuron; outline: as §4
[11] = Volume of distribution at steady state in rat at 1 mg/kg, iv and 5 mg/kg, po; assay type: ADME, organism-based; settings: in vivo, read-out: Vdss; outline: as §1
[12] = biological target: Tyrosine-protein kinase SYK (Homo sapiens) (UniProt P43405); assay: Inhibition of Syk (unknown origin) at 0.1 uM; outline: as §2
[13] = tested on: Mus musculus; assay: Neuroprotective activity against C57Bl/6 mouse Parkinson's disease model assessed as reduction of MPTP-induced increase in phosphorylated c-Jun level in substantia nigra at 37.5 to 75 mg/kg, po administered 30 mins prior to MPTP challenge followed by 2nd dosing after 12 and 24 hrs measured 1 hr post last dose by ELISA relative to vehicle-treated control; assay type: functional, organism-based
[14] = Oral bioavailability in dog at 5 mg/kg; assay type: ADME, organism-based, Canis lupus familiaris; settings: in vivo; outline: as §1
[15] = Half life in rat at 1 mg/kg, iv and 5 mg/kg, po; assay type: ADME, organism-based; settings: in vivo; outline: as §1
[16] = biological target: T1, Ephrin type-A receptor 1 (Homo sapiens) (UniProt P21709); assay: Inhibition of EphA1 (unknown origin) at 0.1 uM; outline: as §2
T1 sequence (whole entry): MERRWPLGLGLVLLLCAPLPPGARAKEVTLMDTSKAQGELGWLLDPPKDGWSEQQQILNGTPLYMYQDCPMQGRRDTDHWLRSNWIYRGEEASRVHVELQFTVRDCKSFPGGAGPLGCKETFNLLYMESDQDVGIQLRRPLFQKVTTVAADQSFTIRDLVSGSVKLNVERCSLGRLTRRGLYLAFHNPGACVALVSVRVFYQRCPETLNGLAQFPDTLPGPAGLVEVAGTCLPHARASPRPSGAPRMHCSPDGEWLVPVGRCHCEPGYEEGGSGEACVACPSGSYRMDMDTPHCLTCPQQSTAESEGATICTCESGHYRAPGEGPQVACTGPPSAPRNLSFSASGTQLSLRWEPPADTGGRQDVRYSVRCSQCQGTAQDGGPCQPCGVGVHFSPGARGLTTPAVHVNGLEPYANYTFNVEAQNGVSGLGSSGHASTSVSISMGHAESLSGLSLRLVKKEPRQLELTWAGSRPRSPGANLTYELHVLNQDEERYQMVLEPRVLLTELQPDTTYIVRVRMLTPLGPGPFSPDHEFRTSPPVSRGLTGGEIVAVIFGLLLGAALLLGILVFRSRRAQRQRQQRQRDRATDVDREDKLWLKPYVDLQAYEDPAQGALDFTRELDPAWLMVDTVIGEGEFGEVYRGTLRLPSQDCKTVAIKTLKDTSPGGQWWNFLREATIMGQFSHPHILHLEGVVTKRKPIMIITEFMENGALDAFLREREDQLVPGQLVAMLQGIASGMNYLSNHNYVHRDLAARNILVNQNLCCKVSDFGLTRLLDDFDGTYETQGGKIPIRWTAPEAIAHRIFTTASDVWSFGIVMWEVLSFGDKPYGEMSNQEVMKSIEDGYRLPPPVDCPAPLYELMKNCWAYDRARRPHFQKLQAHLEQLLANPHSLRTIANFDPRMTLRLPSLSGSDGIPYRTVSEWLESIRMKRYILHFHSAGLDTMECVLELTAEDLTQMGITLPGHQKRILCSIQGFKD

Sequence of Proto-oncogene tyrosine-protein kinase Src (Homo sapiens) (P12931 2-536 limits assumed): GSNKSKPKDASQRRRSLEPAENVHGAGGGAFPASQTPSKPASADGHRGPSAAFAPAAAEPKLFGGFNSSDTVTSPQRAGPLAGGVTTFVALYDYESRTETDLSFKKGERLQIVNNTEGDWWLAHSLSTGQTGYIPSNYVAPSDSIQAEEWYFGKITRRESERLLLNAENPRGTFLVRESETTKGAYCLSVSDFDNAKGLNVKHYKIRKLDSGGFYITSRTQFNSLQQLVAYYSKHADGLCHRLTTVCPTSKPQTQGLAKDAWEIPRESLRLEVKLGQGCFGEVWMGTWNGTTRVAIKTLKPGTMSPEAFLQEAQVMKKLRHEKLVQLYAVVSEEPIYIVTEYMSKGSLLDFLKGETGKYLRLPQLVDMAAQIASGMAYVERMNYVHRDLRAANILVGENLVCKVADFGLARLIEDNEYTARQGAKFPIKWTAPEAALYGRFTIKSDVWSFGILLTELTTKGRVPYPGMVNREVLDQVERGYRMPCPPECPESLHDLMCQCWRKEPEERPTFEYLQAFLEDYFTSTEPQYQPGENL
Sequence of Mitogen-activated protein kinase 10 (P53779 whole entry): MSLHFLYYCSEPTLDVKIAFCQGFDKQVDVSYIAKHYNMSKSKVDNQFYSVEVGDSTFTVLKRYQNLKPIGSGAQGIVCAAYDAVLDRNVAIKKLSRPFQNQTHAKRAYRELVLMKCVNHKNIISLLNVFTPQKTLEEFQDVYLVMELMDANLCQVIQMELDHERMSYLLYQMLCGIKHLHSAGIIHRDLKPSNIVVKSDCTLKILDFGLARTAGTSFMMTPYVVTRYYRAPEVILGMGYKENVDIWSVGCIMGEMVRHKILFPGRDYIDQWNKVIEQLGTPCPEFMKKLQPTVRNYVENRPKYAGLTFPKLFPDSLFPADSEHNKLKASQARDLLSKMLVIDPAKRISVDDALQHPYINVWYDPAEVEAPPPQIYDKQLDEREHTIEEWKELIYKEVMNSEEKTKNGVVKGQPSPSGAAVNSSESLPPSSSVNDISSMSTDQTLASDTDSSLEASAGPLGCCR
Sequence of Serine/threonine-protein kinase 16 (Homo sapiens) (O75716 whole entry): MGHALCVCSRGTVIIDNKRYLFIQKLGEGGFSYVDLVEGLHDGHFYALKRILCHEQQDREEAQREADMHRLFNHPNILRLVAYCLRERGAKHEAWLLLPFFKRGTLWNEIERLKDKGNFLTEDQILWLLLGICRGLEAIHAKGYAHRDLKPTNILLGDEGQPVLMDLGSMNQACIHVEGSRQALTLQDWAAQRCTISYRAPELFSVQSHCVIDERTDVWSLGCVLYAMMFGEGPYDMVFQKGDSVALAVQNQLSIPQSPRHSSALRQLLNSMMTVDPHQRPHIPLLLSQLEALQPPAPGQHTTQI

IC50 [1]: 364 nM
bioavailability [2]: 45%
Vd [3]: 6.5 L/kg
inhibition [4]: > 80%
Papp A→B at 5 µM [5]: 6 ×10⁻⁶ cm/s
half-life [6]: 4 h
inhibition [7]: > 80%
clearance [8]: 16 mL/min/kg
Vd [11]: 3.7 L/kg
inhibition [12]: > 80%
bioavailability [14]: 32%
half-life [15]: 1.8 h
inhibition [16]: > 80%
Compound: N#Cc1ccnc(Nc2cc(C3CCN(C4COC4)CC3)cc(N3CCC(F)(F)C3)n2)c1
Activity [9]: Dose-dependent effect
IC50 [10]: 107 nM
Activity [13]: Active
